# Test results reported in ChEMBL document CHEMBL2413043, “5-Nitro-2-furfuriliden derivatives as potential anti-Trypanosoma cruzi agents: design, synthesis, bioactivity evaluation, cytotoxicity and exploratory data analysis” (Bioorg Med Chem, 2013).
# Experiments:
# [1] = tested on: Trypanosoma cruzi; assay: Antitrypanosomal activity against epimastigotes of Trypanosoma cruzi Y assessed as parasite growth inhibition after 5 days by spectrophotometric analysis; assay type: functional, organism-based; details: for IC50: Trypanosoma cruzi, Y, 120 h
# How it was run: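 Stationary-phase epimastigotes (10-day culture, 28 °C) diluted in LIT medium with 10% fetal calf serum to 2.0 x 10^6 parasites/mL. Compounds dissolved in DMSO (final ≤1.0%), 0.25–180.0 µM, incubated 28 °C for 5 days. Growth read at A580 versus day 0 and untreated controls as percent growth inhibition. Triplicates; IC50 by sigmoid dose–response fit, at least five concentrations.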
# [2] = Selectivity index, ratio of IC50 for human FN1 fibroblasts to IC50 for epimastigotes of Trypanosoma cruzi Y
# How it was run: (§1)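 Selectivity index taken as IC50 in the mammalian cell line (J774 or FN1) divided by IC50 against Y-strain epimastigotes.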
# [3] = Cytotoxicity against human FN1 fibroblasts after 24 hrs by MTT assay
# How it was run: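 Human FN1 fibroblasts kept in RPMI 1640 with 10% FBS at 37 °C, 5% CO2. Plated in triplicate at 1 x 10^4 cells/well, incubated overnight, then treated 24 h with 12.5–200 µM. MTT at 5 mg/mL for 2 h, formazan dissolved in 0.1 N HCl in isopropanol, absorbance at 540 nm, IC50 determined.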
# [4] = tested on: J774; assay: Cytotoxicity against mouse J774 cells after 48 hrs by MTT assay; assay type: cell-based; details: J774, 48 h
# How it was run: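 J774 murine macrophages in RPMI 1640 with 10% FBS, 37 °C, 5% CO2. Seeded at 1.0 x 10^4 cells/well in RPMI 1640 with 5% heat-inactivated fetal calf serum, attached 24 h. Exposed 48 h to 0.8–400.0 µM. MTT at 0.4 mg/mL final for 3 h at 37 °C, formazan in DMSO, A595. IC50 is the mean of six experiments, sigmoid fit, at least five concentrations.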
# [5] = Selectivity index, ratio of IC50 for mouse J774 cells to IC50 for epimastigotes of Trypanosoma cruzi Y; assay type: toxicity, cell-based; details: read-out: Ratio IC50; how it was run: as §1
# [6] = tested on: Trypanosoma cruzi; assay: Ratio of nifurtimox IC50 to compound IC50 for epimastigotes of Trypanosoma cruzi Y; assay type: functional
IC50 [1] [µM],SMILES,log(1/C) [1],Ratio IC50 [2],IC50 [3] [µM],IC50 [4] [µM],selectivity ratio [5],Ratio IC50 [6]
9.84,CC(=O)N1N=C(c2ccc(C)cc2)OC1c1ccc([N+](=O)[O-])o1 (centres undefined),5.01,–,–,–,–,–
9.26,COc1ccc(C2=NN(C(C)=O)C(c3ccc([N+](=O)[O-])o3)O2)cc1 (centres undefined),5.03,–,–,–,–,–
8.27,CCCCc1ccc(C2=NN(C(C)=O)C(c3ccc([N+](=O)[O-])o3)O2)cc1 (centres undefined),5.08,22.49,186,> 400,> 48,–
1.05,CCCCc1ccc(C(=O)N/N=C/c2ccc([N+](=O)[O-])o2)cc1,5.98,93.33,98,28.1,26.7,3
11.1,CC(=O)N1N=C(c2ccc(C(F)(F)F)cc2)OC1c1ccc([N+](=O)[O-])o1 (centres undefined),4.95,–,–,–,–,–
3.94,COc1ccc(C(=O)N/N=C/c2ccc([N+](=O)[O-])o2)cc1,5.4,–,–,–,–,–
–,CC1CS(=O)(=O)CCN1/N=C/c1ccc([N+](=O)[O-])o1 (centres undefined) [NIFURTIMOX],–,>53,> 200,280,74.2,–
3.71,Cc1ccc(C(=O)N/N=C/c2ccc([N+](=O)[O-])o2)cc1,5.43,–,–,–,–,–
12.5,N#Cc1ccc(C(=O)N/N=C/c2ccc([N+](=O)[O-])o2)cc1,4.9,–,–,–,–,–
4.42,O=C(N/N=C/c1ccc([N+](=O)[O-])o1)c1ccc(C(F)(F)F)cc1,5.35,–,–,–,–,–
3.74,O=C(N/N=C/c1ccc([N+](=O)[O-])o1)c1ccc(Br)cc1,5.42,–,–,–,–,–
4.44,O=C(N/N=C/c1ccc([N+](=O)[O-])o1)c1ccccc1,5.35,–,–,–,–,–
11.5,CC(=O)N1N=C(c2ccc(Cl)cc2)OC1c1ccc([N+](=O)[O-])o1 (centres undefined),4.94,>17,> 200,> 400,> 34,–
9.59,CC(=O)N1N=C(c2ccc(Br)cc2)OC1c1ccc([N+](=O)[O-])o1 (centres undefined),5.01,–,–,–,–,–
4.03,O=C(N/N=C/c1ccc([N+](=O)[O-])o1)c1ccc(Cl)cc1,5.39,>49.63,> 200,57.1,14.2,–
3.21,O=C(N/N=C/c1ccc([N+](=O)[O-])o1)c1ccc(I)cc1,5.49,–,–,–,–,–
11.5,CC(=O)N1N=C(c2ccc(I)cc2)OC1c1ccc([N+](=O)[O-])o1 (centres undefined),4.93,–,–,–,–,–
13.4,CC(=O)N1N=C(c2ccc(C#N)cc2)OC1c1ccc([N+](=O)[O-])o1 (centres undefined),4.87,–,–,–,–,–
10.2,CC(=O)N1N=C(c2ccccc2)OC1c1ccc([N+](=O)[O-])o1 (centres undefined),4.99,–,–,–,–,–

SMILES,IC50 [1] [µM],log(1/C) [1],Ratio IC50 [2],IC50 [3] [µM],IC50 [4] [µM],selectivity ratio [5],Ratio IC50 [6]
O=C(N/N=C/c1ccc([N+](=O)[O-])o1)c1ccc([N+](=O)[O-])cc1,9.45,5.02,18.83,178,79.1,8.37,–
O=C(Cn1ccnc1[N+](=O)[O-])NCc1ccccc1 [BENZNIDAZOLE],22.7,–,>9,> 200,> 400,> 18,–
CC(=O)N1N=C(c2ccc([N+](=O)[O-])cc2)OC1c1ccc([N+](=O)[O-])o1 (centres undefined),13.9,4.85,>14,> 200,114,8.21,–
